One data set deals with Artemia. The data set can be described thus: Toxicity against brine shrimp. Type of data set: organism-based. To be noted: in vivo.
Data set [1] deals with 5-hydroxytryptamine receptor 2A (Rattus norvegicus) (UniProt P14842). The data set can be described thus: Displacement of [3H]ketanserin from rat 5HT2A receptor expressed in mouse NIH3T3 cells assessed as bound radiolabeled ligand remaining by liquid scintillation relative to control. Type of data set: cell-based. The method, boiled down:
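Crude membranes from confluent NIH 3T3 cells stably expressing rat 5-HT2A receptor (DMEM, 10% calf serum, geneticin), prepared freshly in 50 mM Tris, 4 mM CaCl2, 10 µM pargyline, pH 7.4. Tritiated ligand 0.5 nM final; nonspecific binding with 10 µM 5-HT; test compounds at 100 µM. Triplicate 1 mL reactions, 30 min at 30 °C. Glass-fiber filtration, scintillation counting, reported as percent of control binding.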
On the technique in general: In a radioligand displacement assay an active substance lowers the binding of a labelled ligand.

Sequence of 5-hydroxytryptamine receptor 2A (Rattus norvegicus) (P14842 whole entry): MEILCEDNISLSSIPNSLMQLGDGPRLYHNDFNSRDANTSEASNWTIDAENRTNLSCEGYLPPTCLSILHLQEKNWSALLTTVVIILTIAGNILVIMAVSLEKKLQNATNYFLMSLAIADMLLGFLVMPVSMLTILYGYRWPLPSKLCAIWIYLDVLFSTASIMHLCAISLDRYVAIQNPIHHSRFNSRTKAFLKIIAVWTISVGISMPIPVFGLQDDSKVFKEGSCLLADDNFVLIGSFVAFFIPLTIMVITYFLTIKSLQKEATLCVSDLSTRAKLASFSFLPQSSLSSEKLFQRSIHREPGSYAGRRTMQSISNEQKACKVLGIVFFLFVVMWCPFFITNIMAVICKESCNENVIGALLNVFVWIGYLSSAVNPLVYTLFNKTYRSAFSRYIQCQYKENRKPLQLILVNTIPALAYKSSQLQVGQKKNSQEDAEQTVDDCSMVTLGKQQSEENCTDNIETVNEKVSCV

On to `C[C@H]1CC[C@H]2[C@H]1C[C@H](C(C)(C)O)CC[C@@]2(C)O`, for which the Activity entry in the data set with Artemia is “Non-toxic”.
Turning to `CC(=O)NC(Cc1ccc(OCC=C(C)C)cc1)C(=O)O` (stereo not given), the Activity entry in the data set on Artemia is “Toxic”; in data set [1], 85%.
`C[C@H]1CC[C@H]2[C@H]1C[C@]1([C@@H](C)CO)CC[C@]2(C)O1`: the Activity entry in the data set with Artemia is recorded as “Non-toxic”.
On to `COC(=O)C(Cc1ccc(OCC=C(C)C)cc1)NC(C)=O` (stereo not given), for which the Activity in data set [1] came to 85%.
Consider `C=C(C)[C@@H]1CC[C@@](C)(O)[C@H]2CC[C@H](C)[C@@H]2C1`, for which the Activity entry in the data set with Artemia is recorded as “Non-toxic”.
Take `CC(C)=CCOc1ccc(CCO)cc1` [ETROGOL]: the Activity entry with Artemia was “Toxic”; in data set [1] it was 85%.
The like results for `CC(=O)OCCc1ccc(OCC=C(C)C)cc1` [ETROGOL ACETATE] were, in that order, “Toxic” and 11%.

The values are drawn from ChEMBL document CHEMBL1146574, “A novel 5-HT receptor ligand and related cytotoxic compounds from an acid mine waste extremophile” (J Nat Prod, 2003).
